Results on 98 compounds are retold here after ChEMBL document CHEMBL4513216, “Probing the Open Global Health Chemical Diversity Library for Multistage-Active Starting Points for Next-Generation Antimalarials” (ACS Infect Dis, 2020).

The series in a line: Toxicity liver stage against HepG2, at 10uM. Details: test concentration 10 uM, cell line HepG2-A16-CD81EGFP. Format: cell-based. Conditions: human, HepG2-A16-CD81EGFP cells; read-out: INHIBITION
Put shortly: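 Uninfected HepG2-A16-CD81EGFP cells, 3 × 10^3 per well, 1536-well, plated on prespotted compound at 10 μM final, parasite-free screening media added to match infected plates; puromycin 10 μM positive, DMSO 0.5% negative; run in parallel with 48 h PbLuc assay at 37 °C, 5% CO2; viability by CellTiter-Glo luminescence, normalized to controls.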
Turning to `N#Cc1cn(C2CC2)c(=O)n(CC(O)c2ccccc2F)c1=O` (stereo not drawn), the cytotoxicity at 10 µM turned out to be 3.97%.

Regarding `O=C(c1ccccc1)N1CC(C(=O)N2CCOCC2)C2(CCOCC2)C1` (stereo not drawn), the cytotoxicity at 10 µM was determined as 3.07%.

With `COc1ccc(Cn2cc(C(=O)N(C)CCN(C)C)nn2)cc1`, the cytotoxicity at 10 µM is 7.13%.

For the compound `CN(C)CC1(O)CCN(C(=O)c2cnc(CN3CCCC3)s2)C1` (stereo not drawn), the cytotoxicity at 10 µM was determined as 0.245%.

In the case of `Cc1cccc(-n2nc(CC(C)C)nc2CCC(=O)N(C)C)c1`, the cytotoxicity at 10 µM is -9.61%.

`O=C(c1cc(C2CC2)[nH]n1)N1CCN(Cc2ccc(Cl)cc2)CC1`: the cytotoxicity at 10 µM turned out to be 37.2%.

As for `Cc1nc(CN2CCN(C(=O)COc3c(C)ccc(C)c3C)CC2)no1`, the cytotoxicity at 10 µM is -1.4%.

Regarding `Cc1noc(C(C)N2CCN(c3ccc(C#N)cn3)CC2)n1` (stereo not drawn), the cytotoxicity at 10 µM is -0.871%.

In the case of `c1ccc(COc2ccccc2CNC2CCc3ncnn3C2)cc1` (stereo not drawn), the cytotoxicity at 10 µM was -10.2%.

For `CCOC(=O)C1(Cc2cccc(Cl)c2)CCCN(Cc2ncc[nH]2)C1` (stereo not drawn), the cytotoxicity at 10 µM was -5.22%.

For `CCc1nnsc1C(=O)N(C)Cc1ccc(C)o1`, the cytotoxicity at 10 µM was -46.5%.

Consider `COCCN1CCCC(c2nc3c([nH]2)CC(C)(C)CNC3=O)C1` (stereo not drawn), for which the cytotoxicity at 10 µM was -11.6%.

For the compound `CN1CCC(Cc2noc(-c3cccc(OCC(N)=O)c3)n2)CC1`, the cytotoxicity at 10 µM was -4.42%.

Turning to `O=C(NCc1c[nH]c(=O)[nH]c1=O)C1CCOc2ccccc2C1` (stereo not drawn), the cytotoxicity at 10 µM is -3.03%.

Turning to `CN(Cc1ccco1)C(=O)CN1CCCC(Cn2cncn2)C1` (stereo not drawn), the cytotoxicity at 10 µM was -4%.

For the compound `CCC[C@@H]1CN(C(=O)c2cc3ccccc3cc2O)C[C@H]1N(C)C`, the cytotoxicity at 10 µM was -10.2%.

For `Cc1cc(C)c(CNC(=O)N2CCCC2c2ccccc2)c(=O)[nH]1` (stereo not drawn), the cytotoxicity at 10 µM was -0.818%.

With `O=C(c1ccc(-n2cccn2)nc1)N1CCC(c2ccn[nH]2)C1` (stereo not drawn), the cytotoxicity at 10 µM is -0.399%.

As to `CC(C)(C)c1ccc2c(c1)CCN2C(=O)c1nc(=O)[nH][nH]1`, the cytotoxicity at 10 µM was -3.74%.

Turning to `CNC(=O)CNC(=O)NCc1cc2c(s1)CCC(C)(C)C2`, the cytotoxicity at 10 µM amounted to 4.08%.

Take `CC(c1ccccc1Cl)N(C(=O)CSCC(N)=O)C1CC1` (stereo not drawn): the cytotoxicity at 10 µM is -36.3%.

Regarding `CC(c1ccccc1)N(C)CC(=O)NCCC#N` (stereo not drawn), the cytotoxicity at 10 µM was determined as 3.52%.

With `Cc1ncc(CC(=O)N2CCC(N3C[C@@H](C)O[C@@H](C)C3)CC2)c(=O)[nH]1`, the cytotoxicity at 10 µM worked out at 3.26%.

For `CCN1CCN(CC(O)c2ccc(Br)cc2)CC1` (stereo not drawn), the cytotoxicity at 10 µM is -6.95%.

On to `O=c1occ(CN2CCOCC2)c(O)c1CN1CCOCC1`, for which the cytotoxicity at 10 µM is -12.1%.

As for `COCCN1CCCC(c2ncc(C(=O)N(C)C)c(C)n2)C1` (stereo not drawn), the cytotoxicity at 10 µM was -1.21%.

With `Cc1nc(NCC2CC2)nc2c1COCC21CCN(C(=O)NC(C)C)C1` (stereo not drawn), the cytotoxicity at 10 µM is -83.2%.

Consider `CS(=O)(=O)N1C[C@@H]2COC[C@]2(C(=O)NCCc2cccs2)C1`, for which the cytotoxicity at 10 µM was -110%.

As to `COc1ccc(CC(=O)N2CCCN(c3ccc(C#N)cc3)CC2)cc1`, the cytotoxicity at 10 µM is -1.95%.

As to `CC(C)NC(=O)CCNC(=O)Nc1cnn(-c2ccccc2F)c1`, the cytotoxicity at 10 µM was determined as 1.21%.

`c1ccc(NCc2cn3c(n2)CN(Cc2nccs2)CC3)nc1`: the cytotoxicity at 10 µM was 10.4%.

Take `CN(C1CCCCC1)S(=O)(=O)NC1CCCN(c2ncccn2)C1` (stereo not drawn): the cytotoxicity at 10 µM worked out at 3.7%.

With `Cc1cccnc1NC(=O)NC(C)Cn1cccn1` (stereo not drawn), the cytotoxicity at 10 µM was -6.8%.

Consider `CSc1ccsc1C(=O)NS(=O)(=O)c1ccc(F)cc1`, for which the cytotoxicity at 10 µM is -3.91%.

For `O=C(c1cscn1)N1CCC2(CCN(Cc3nccs3)CC2)CC1`, the cytotoxicity at 10 µM was -71%.

For the compound `CNc1cc(C)nc(C2CCN(CCO)CC2)n1`, the cytotoxicity at 10 µM came to 1.56%.

In the case of `Cc1nccc([C@H]2C[C@@H]3CCN(S(C)(=O)=O)C[C@H]3O2)n1`, the cytotoxicity at 10 µM was -0.522%.

As for `COc1ccc(CCNC(=O)Cn2ncc3c2c(C)nn3C)cc1`, the cytotoxicity at 10 µM stood at 8.93%.

Turning to `Cc1cccc(CN2CCn3cc(Cn4cccn4)nc3C2)n1`, the cytotoxicity at 10 µM was 3.27%.

As for `CCc1nnc(N[C@H](C)c2cccc(OC)c2)o1`, the cytotoxicity at 10 µM is 1.35%.

Turning to `Cc1ccccc1[C@@H]1CN(Cc2nc3ncccn3n2)C[C@H]1C(=O)O`, the cytotoxicity at 10 µM was -6.55%.

`CN(Cc1csc(-c2cccs2)n1)Cc1cccnc1N`: the cytotoxicity at 10 µM was -1.06%.

Take `CSCc1noc(CN2CC(Cc3ccccc3)CC2=O)n1` (stereo not drawn): the cytotoxicity at 10 µM is -0.404%.

In the case of `O=C(c1ccccc1-c1ccccc1)N1CCOC2(CNCCOC2)C1` (stereo not drawn), the cytotoxicity at 10 µM was -16.2%.

As to `Nc1cc(C(=O)NCC2CCN(Cc3cccc(O)c3)C2)ccn1` (stereo not drawn), the cytotoxicity at 10 µM was -8.69%.

In the case of `CC(C)c1nc(CN2CCCC2Cn2cccn2)no1` (stereo not drawn), the cytotoxicity at 10 µM was -0.121%.

For `O=C(NCCN1CCOCC1)N(Cc1ccoc1)C1CCCCC1`, the cytotoxicity at 10 µM is -0.315%.

Turning to `Cc1ccc(S(=O)(=O)NCc2[nH]ncc2Br)cc1C`, the cytotoxicity at 10 µM worked out at 5.23%.

Take `CCOC(=O)[C@@H]1[C@@H](c2ccccc2)CN2CCNC[C@H]12`: the cytotoxicity at 10 µM came out at 3.8%.

Consider `CC(C)c1nnc2n1CCN(CCC(=O)N1CCc3ccccc31)C2`, for which the cytotoxicity at 10 µM was -21.1%.

`O=S(=O)(NCC1CCOc2ccccc2C1)N1CCOCC1` (stereo not drawn): the cytotoxicity at 10 µM is -9.75%.

Regarding `O=C(NCCCOCC1CCCO1)c1cccnc1N1CCCC1` (stereo not drawn), the cytotoxicity at 10 µM is 12.4%.

For `Cc1cc(C)n(CC2CCCN2CCc2ccccn2)n1` (stereo not drawn), the cytotoxicity at 10 µM was -8.01%.

Regarding `CC(NC(=O)N1CCCCCC1)c1ccc(S(N)(=O)=O)cc1` (stereo not drawn), the cytotoxicity at 10 µM is -6.06%.

For the compound `COCCc1noc(CN2CCCC2Cn2cc(C)cn2)n1` (stereo not drawn), the cytotoxicity at 10 µM is -3.32%.

In the case of `CN(C)CC(=O)N1CCC2(CCN(Cc3cccc(F)c3)CC2)C1`, the cytotoxicity at 10 µM is 1.11%.

With `Cc1cccc(-c2noc(CN3CC(n4cccn4)C3)n2)c1`, the cytotoxicity at 10 µM was -0.0158%.

As to `CNc1ncc(-c2ccnn2C2CCN(C(C)=O)CC2)cn1`, the cytotoxicity at 10 µM was 0.581%.

Take `CCC(C)NC(=O)CS(=O)(=O)Cc1cc(Cl)c2c(c1)OCCCO2` (stereo not drawn): the cytotoxicity at 10 µM was 2.19%.

As for `c1cc(-c2cncc(C3CCNCC3)n2)n[nH]1`, the cytotoxicity at 10 µM was 3.42%.

In the case of `O=C(c1ccccn1)N1CCCC(c2nccn2CC2CCC2)C1` (stereo not drawn), the cytotoxicity at 10 µM was -22.4%.

`COCCN1CCN(CCCS(C)(=O)=O)CC1C` (stereo not drawn): the cytotoxicity at 10 µM is -5.5%.

Consider `Cc1cc(C2CCCCN2C(=O)c2ccsc2)nc2nccn12` (stereo not drawn), for which the cytotoxicity at 10 µM was -11.8%.

For the compound `Fc1ccc(-c2nnc(CN3CCCC3Cn3cncn3)o2)cc1` (stereo not drawn), the cytotoxicity at 10 µM is -10.5%.

Turning to `CN(C)[C@@H]1CCN(S(=O)(=O)C2CC2)[C@H]1Cc1ccccc1`, the cytotoxicity at 10 µM was -7.46%.

For `CCC[C@@H]1CN(Cc2ccccc2C#N)C[C@H]1NC(C)=O`, the cytotoxicity at 10 µM is -3.92%.

For the compound `Fc1ccc(F)c(CN2CCC(c3cc4ncccc4cn3)CC2)c1`, the cytotoxicity at 10 µM is -5.14%.

As for `Cc1oc(C(=O)O)cc1S(=O)(=O)Nc1cc(Br)ccc1F`, the cytotoxicity at 10 µM is -3.46%.

Turning to `COc1c(C)cnc(CN(C)C2CCOC3(CCOCC3)C2)c1C` (stereo not drawn), the cytotoxicity at 10 µM is -0.971%.

On to `O=C(O)c1cccnc1CN1CCOc2ccccc2C1`, for which the cytotoxicity at 10 µM was found to be 7.66%.

With `Cn1cc(-c2ccnc(NCC3CCCCO3)n2)cn1` (stereo not drawn), the cytotoxicity at 10 µM is -131%.

Consider `CN(Cc1ccc(N2CCOCC2)cc1)Cc1noc(C(C)(C)C)n1`, for which the cytotoxicity at 10 µM was determined as 14%.

`CN1CCN(c2ccccc2CNC(=O)CSC(F)(F)F)CC1`: the cytotoxicity at 10 µM was determined as 8.27%.

For `COCCc1noc(CN2CCCC2c2noc(C3CC3)n2)n1` (stereo not drawn), the cytotoxicity at 10 µM turned out to be 1.33%.

For the compound `CCCc1nc(CN2CCCC(c3noc(C4CC4)n3)C2)no1` (stereo not drawn), the cytotoxicity at 10 µM is -8.87%.

As for `COc1ccc(C)cc1Nc1nc2c(C)nn(C)c2c(=O)n1C`, the cytotoxicity at 10 µM was determined as 3.96%.

Consider `CC(C(=O)NCCOc1ccc2c(c1)OCO2)n1cncn1` (stereo not drawn), for which the cytotoxicity at 10 µM was -4.33%.

As for `Cc1cccc(=O)n1CCC(=O)N1CC[C@](C)(O)[C@H](C)C1`, the cytotoxicity at 10 µM worked out at 2.81%.

In the case of `CCc1ccc(C2c3nc[nH]c3CCN2Cc2nccn2CC)nc1` (stereo not drawn), the cytotoxicity at 10 µM was -0.123%.

Take `O=c1oc(-c2ccc(F)cc2)nn1CN1CCCCC1`: the cytotoxicity at 10 µM is -4.35%.

Consider `Cc1cnn(CC2CCCCN2Cc2nc(N)c3ccccc3n2)c1` (stereo not drawn), for which the cytotoxicity at 10 µM was -7.21%.

Consider `O=C(c1n[nH]c2c1CN(C1CCOC1)CC2)N1CCOCC1` (stereo not drawn), for which the cytotoxicity at 10 µM is 4.88%.

For the compound `CCOCCn1c(=O)[nH]c2cc(C(=O)N(C)CCc3cn[nH]c3)ccc21`, the cytotoxicity at 10 µM is -21.7%.

For the compound `CCOC(=O)c1sc2ccsc2c1CNC(=O)C(C)(C)C#N`, the cytotoxicity at 10 µM is -4.42%.

For `Cc1nccc(C2CN(C(=O)c3cncnc3)C2)n1`, the cytotoxicity at 10 µM is -2.46%.

Regarding `CCOc1ncccc1NC(=O)NCC(O)c1ccccc1OC` (stereo not drawn), the cytotoxicity at 10 µM is -8.36%.

As for `CS(=O)(=O)c1cccc(S(=O)(=O)NC(=O)CC2CCCCC2)c1`, the cytotoxicity at 10 µM was -3.17%.

Consider `CCOC(=O)CSc1nnc([C@@H](N)CC(C)C)o1`, for which the cytotoxicity at 10 µM was 6.76%.

With `Cc1cccc(COc2ccc(C(C)NC(=O)CNC(N)=O)cc2)c1` (stereo not drawn), the cytotoxicity at 10 µM was -20.9%.

Consider `CCN1CCN(S(=O)(=O)c2cnc(NC(C)=O)s2)CC1`, for which the cytotoxicity at 10 µM was determined as 1.37%.

For `Cc1cc(C(O)CCNS(=O)(=O)c2ccc(Cl)s2)c(C)o1` (stereo not drawn), the cytotoxicity at 10 µM is -3.95%.

In the case of `CCN1CCC2(CCN(Cc3nccs3)CC2)C1=O`, the cytotoxicity at 10 µM was -0.311%.

Consider `COc1ccc(OC)c(C(O)CN2CCN(c3cccc(C)c3)CC2)c1` (stereo not drawn), for which the cytotoxicity at 10 µM is 6.69%.

In the case of `Cc1cc(-c2ccc(=O)n(C3CCN(C(=O)C4CCC4)CC3)n2)c(C)o1`, the cytotoxicity at 10 µM worked out at 4.22%.

Regarding `Cc1cnc(NC(=O)c2ccc(-n3ncc(C#N)c3N)cc2)s1`, the cytotoxicity at 10 µM is 5.88%.

For the compound `O=C1OCCC1N1CCN(c2cnccn2)CC1` (stereo not drawn), the cytotoxicity at 10 µM was -0.0916%.

Consider `Cc1cnn(CC2CCCN2C(=O)Cn2nc(C)c(Cl)c2C)c1` (stereo not drawn), for which the cytotoxicity at 10 µM is -11.3%.

On to `CS(=O)(=O)N[C@@H]1CCO[C@]2(CCN(C(=O)C3=CCCC3)C2)C1`, for which the cytotoxicity at 10 µM is 0.693%.
